The text below walks through data of the RNAGym collection of RNA variant scans (doi:10.1126/science.aae0568).

B1: tRNA (parent)
chain: GUUCCGUUGGCGUAAUGGUAACGCGUCUCCCUCCUAAGGAGAAGACUGCGGGUUCGAGUCCCGUACGGAACG

This sample holds only a part of the variants without activity.

Variants of B1 are the subject of this data set. Put plainly: yeast fitness relative to wild type (ratio to wild type); higher = fitter; tRNA-Arg(CCU), competitive growth, 37 C, YPD. Summed up:
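Genotype frequency changes were the basis for Darwinian fitness relative to wild type. The frequencies came from 100-nucleotide paired-end sequencing of gene amplicons from the start population and each end population of pooled yeast strains with tRNA-Arg(CCU) gene variants at the native locus. Competition ran in YPD at 37°C for 24 hours in six replicates, genotypes needed ≥ 100 starting reads, and estimates < 0.5 were set to 0.5.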
For GUUCCGUUGGCGUAAUGGUAACGCGUCUCCCUCCUAAGCAGAGGACUCCAGGUUCGAGUCCCGUACGGAACG [G39C A43G G48C G50A], the yeast fitness is at most 0.5.
As for GUUCCGUUGGCGUAAUGGUAACGCGUCUCCCUCCUAAGCAGAAGACAGCGGGUUCGCGUCCCGUACGGAACG [G39C U47A A57C], the yeast fitness is at most 0.5.
For GUUCCGUUGGCGUAAUGGUAACGCGUCUCCCUCCUAAGAAGAAGACUGCGGGUUCGAGUCUAGUACGGAACG [G39A C61U C62A], the yeast fitness worked out at 0.558.
Take GUUCCGUUGGCGUAAUGGUAACGCGUCUCCCUCCUAAGUAGAAGACUGCGGAUUCGAGUCCCGUACUGAACG [G39U G52A G67U]: the yeast fitness was at most 0.5.
As to GUUCCGUUGGCGUAAUGGUAACGCGUCUCCCUCCUAAGAAGAAGACUGCGGGUUCGAAUCCCGUACGGCACG [G39A G58A A69C], the yeast fitness is 0.592.
On to GUUCCGUUGGCGUAAUGGUAACGCGUCUCCCUCCUAAGGCGAAGCCUGCGGGUUCGAGUCCCGUACGGAACG [A40C A45C], for which the yeast fitness was 0.616.
GUUCCGUUGGCGUAAUGGUAACGCGUCUCCCUCCUAAGCGGAAGACUGCGGGUUCGAGUCCCGUACGGAACG [G39C A40G]: the yeast fitness was 0.67.
For the variant GUUCCGUUGGCGUAAUGGUAACGCGUCUCCCUCCUAAGCUGAAGACUGCGGGUUCGAGUCCCGUACGGAACG [G39C A40U], the yeast fitness amounted to 0.73.
GUUCCGUUGGCGUAAUGGUAACGCGUCUCCCUCCUAAGCAGAAGACUGCGGGUUGGAGACCCAUACGGAACG [G39C C55G U59A G63A]: the yeast fitness was at most 0.5.
With GUUCCGUUGGCGUAAUGGUAACGCGUCUCCCUCCUAAGCAGAUGACUGCGGGCUCGAGUCCCGUACGGAACG [G39C A43U U53C], the yeast fitness was 0.606.
For GUUCCGUUGGCGUAAUGGUAACGCGUCUCCCUCCUAAGGCGACGACUGCGGGUUCGAGUCCCGUACGGAACG [A40C A43C], the yeast fitness turned out to be 1.04.
Under GUUCCGUUGGCGUAAUGGUAACGCGUCUCCCUCCUAAGCAGAAGACUGCGGGUUCGAGUCCCGUACGGAACG [G39C] stands 0.93; under GUUCCGUUGGCGUAAUGGUAACGCGUCUCCCUCCUAAGUAGAAGACUGCGGGUUCGAGUCCCGUACGGAACG [G39U], 1.
As to GUUCCGUUGGCGUAAUGGUAACGCGUCUCCCUCCUAAGAAGAAGACAGCGGGUUCGAGUCCCGUACGCAACG [G39A U47A G68C], the yeast fitness stood at 0.597.
For the variant GUUCCGUUGGCGUAAUGGUAACGCGUCUCCCUCCUAAGCAGAAGACUGCCGGUUCGAGUCGCGUACGGAACG [G39C G50C C61G], the yeast fitness is at most 0.5.
In the case of GUUCCGUUGGCGUAAUGGUAACGCGUCUCCCUCCUAAGCAGAAGACUCCGGGUUCGAGUCCGGUACGGAACG [G39C G48C C62G], the yeast fitness is at most 0.5.
With GUUCCGUUGGCGUAAUGGUAACGCGUCUCCCUCCUAAGUAGAAGACUGCGGGAUUGAGUCCCGUACGGAACG [G39U U53A C55U], the yeast fitness was found to be 0.684.
With GUUCCGUUGGCGUAAUGGUAACGCGUCUCCCUCCUAAGUCGAAGACUGCGGGUUCGAGUCCCGUAAGGUACG [G39U A40C C66A A69U], the yeast fitness was 0.642.
Consider GUUCCGUUGGCGUAAUGGUAACGCGUCUCCCUCCUAAGCAGAAGACAGCGGGUUCGAAUCCCAUACGGAACG [G39C U47A G58A G63A], for which the yeast fitness was at most 0.5.
For the variant GUUCCGUUGGCGUAAUGGUAACGCGUCUCCCUCCUAAGUAGAAGACUGCGGGUUCGAGUCCCGUACGGACCG [G39U A70C], the yeast fitness came to 0.811.
In the case of GUUCCGUUGGCGUAAUGGUAACGCGUCUCCCUCCUAAGCAGAAGACUGCGGGUUCGAGACCCGUACGGAACG [G39C U59A], the yeast fitness turned out to be 0.779.
As to GUUCCGUUGGCGUAAUGGUAACGCGUCUCCCUCCUAAGGCGCAGACUGCGGGUUCGAGUCCCGUACGCAACG [A40C A42C G68C], the yeast fitness was determined as 0.569.
On to GUUCCGUUGGCGUAAUGGUAACGCGUCUCCCUCCUAAGAAGAAGACUGCGGGUUCGAGUCCCGUACCGAACG [G39A G67C], for which the yeast fitness stood at 0.825.
GUUCCGUUGGCGUAAUGGUAACGCGUCUCCCUCCUAAGCAGAAGAUUGCGGGUUCAAGUCCCGUACGGAACG [G39C C46U G56A]: the yeast fitness was found to be 0.694.
As to GUUCCGUUGGCGUAAUGGUAACGCGUCUCCCUCCUAAGCAGAAGACUCCGGGUUCGAGUCCCGUACGGAACG [G39C G48C], the yeast fitness amounted to 0.688.
In the case of GUUCCGUUGGCGUAAUGGUAACGCGUCUCCCUCCUAAGCAGAAGACUGCGGGUUCGAGUGCCGUACCGAACG [G39C C60G G67C], the yeast fitness was at most 0.5.
Consider GUUCCGUUGGCGUAAUGGUAACGCGUCUCCCUCCUAAGCAGAAGACUGCGGGUUCGACUCCCGUACGGAACG [G39C G58C], for which the yeast fitness amounted to 0.83.
Under GUUCCGUUGGCGUAAUGGUAACGCGUCUCCCUCCUAAGCAGAAGACUGCGGGUUCGAGUCCCGUAUGGUACG [G39C C66U A69U] stands 0.551; under GUUCCGUUGGCGUAAUGGUAACGCGUCUCCCUCCUAAGCAGACGGCUGCGGGUUCGAGUCCCGUACGGAACG [G39C A43C A45G], at most 0.5.
Under GUUCCGUUGGCGUAAUGGUAACGCGUCUCCCUCCUAAGAAGAAGACUGCGGGUUCCAGUCCCGUAAGGAACG [G39A G56C C66A] stands at most 0.5; under GUUCCGUUGGCGUAAUGGUAACGCGUCUCCCUCCUAAGCUGAAGACUGCGGGUUCGAGUCCCGUCCGGAACG [G39C A40U A65C], at most 0.5; under GUUCCGUUGGCGUAAUGGUAACGCGUCUCCCUCCUAAGCAGAAGACUGCGGGUUCGAGUCCCGUACGGAGCG [G39C A70G], 0.915.
For the variant GUUCCGUUGGCGUAAUGGUAACGCGUCUCCCUCCUAAGCAGAAGACUGCGGGUUCGAGUCCCGUACGGAUCG [G39C A70U], the yeast fitness worked out at 0.873.
Turning to GUUCCGUUGGCGUAAUGGUAACGCGUCUCCCUCCUAAGCAGAAGACUGCGGGUUCGAGUCCCGUACGGACCG [G39C A70C], the yeast fitness is 0.769.
As to GUUCCGUUGGCGUAAUGGUAACGCGUCUCCCUCCUAAGCAGAAGACUGCGGGUUGGAGUCCCGUAUGGAACG [G39C C55G C66U], the yeast fitness is at most 0.5.
For GUUCCGUUGGCGUAAUGGUAACGCGUCUCCCUCCUAAGAAGAAGACUGCGGGUUCGACUCCCGUACGGAACG [G39A G58C] the value was 0.948; for GUUCCGUUGGCGUAAUGGUAACGCGUCUCCCUCCUAAGGCGUAGACUGCGGGUUCGAGUCCCGUACGGAACG [A40C A42U], 0.782.
As for GUUCCGUUGGCGUAAUGGUAACGCGUCUCCCUCCUAAGGCGCAGACUGCGGGUUCGAGUCCCGUACGGAACG [A40C A42C], the yeast fitness was determined as 0.619.
